The source of these data is ChEMBL document CHEMBL5032502, “Syntheses, Biological Evaluations, and Mechanistic Studies of Benzo[c][1,2,5]oxadiazole Derivatives as Potent PD-L1 Inhibitors with In Vivo Antitumor Activity” (J Med Chem, 2021).

Broadly, the AUC(0-t) is the area under the concentration-time curve up to a stated or last time point. High values mean more exposure, low ones less exposure. For orientation: IC50 means the concentration that gives 50% inhibition. Usually Tmax stands for the time at which the peak concentration occurs. The term half-life denotes the time needed for the level to fall by half in the phase considered. Usually bioavailability stands for dose-corrected exposure relative to a reference, in per cent. Read a high bioavailability as good availability.

SMILES strings stand for the structures. Calls of active or inactive are those of the source.

Data set [1] in a line: AUC (0 to t) in C57BL/6 mouse at 2 mg/kg, iv measured upto 24 hrs by LC-MS analysis. Type of data set: ADME, organism-based. Also on record: route intravenous, dose 2 mg/kg, time <=24. As to conditions: in vivo. A digest of the protocol:
(§1)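 Male animals fasted 12 h before dosing. Plasma levels measured by LC-MS, with the prodrug quantified as the parent acid. Mean ± SEM, n = 3.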

Data set [2] deals with MC-38. Kind of data set: Antitumor activity against mouse MC38 cells xenografted in C57BL/6 mouse assessed as increase in CD3 positive T cells at 25 mg/kg, po by flow cytometry analysis. In kind it is functional, organism-based. A digest of the protocol: (§2)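 Tumours taken from PD-L1-humanized mice carrying MC38-hPD-L1 tumours and dosed orally at 5 or 25 mg/kg daily. Tissue digested to single cells, red cells lysed with ACK buffer, Fc blocked. Surface stain 60 min for CD45, CD3, CD4, CD8, CD335, CD11b, Ly6G, Ly6C and F4/80, with a viability dye. Intracellular FOXP3 stain after permeabilization. Mean ± SEM, n = 7−8, one-way ANOVA.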

For data set [3], the system named is MC-38. Nature of the data set: Antitumor activity against mouse MC38 cells xenografted in C57BL/6 mouse assessed as reduction in macrophages at 25 mg/kg, po by flow cytometry analysis. Type of data set: functional, organism-based. A digest of the protocol:
as §2

Data set [4] deals with Programmed cell death protein 1/Programmed cell death 1 ligand 1 (Homo sapiens, UniProt Q9NZQ7). Nature of the data set: Inhibition of human PD-1/PD-L1 interaction assessed as blockade activity incubated for 15 mins by HTRF assay. In kind it is protein-complex assay. A digest of the protocol:
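Tag1-PD-L1 and Tag2-PD-1 proteins preincubated with compound (0.1 nM to 10 μM, triplicate) 15 min at room temperature, then anti-Tag1-Eu³⁺/anti-Tag2-XL665 added for 2 h at room temperature. Excitation 337 nm, emission 665 and […]. Signal taken as 665/615 ratio ×10 000; IC50 fitted from inhibition rates.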

The test system of data set [5] is MC-38. Nature of the data set: Antitumor activity against PD-L1 humanized mouse MC38 cells implanted in PD-L1 humanized C57BL/6 mouse assessed as tumor growth inhibition at 5 mg/kg, po measured after 27 days. In kind it is functional. As to conditions: MC-38, po, 648 h, time 27 day, read-out: TGI. A digest of the protocol: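 Female PD-L1-humanized C57BL/6 mice, 6 weeks old, injected in the right flank with 1 × 10⁶ MC38-hPD-L1(Tg)-mPDL1(KO) cells in PBS. At 50 mm³ tumours, animals randomized to 0.5% CMC-Na vehicle or drug by daily oral gavage. Tumours measured twice weekly, volume = 0.5 × L × W². Sacrifice on day 27. TGI = (1 − Vt/Vv) × 100. n = 8.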

The nature of data set [6]: Tmax in Sprague-Dawley rat at 9 mg/kg, iv measured upto 24 hrs by LC-MS analysis. Type of data set: ADME, organism-based. As to conditions: in vivo. A digest of the protocol: (§3)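 Male Sprague-Dawley rats or C57BL/6 mice fasted 12 h before dosing, given oral (po) or intravenous (iv) doses. Plasma levels measured by LC-MS. Parameters reported as mean ± SEM, n = 3.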
The nature of data set [7]: Toxicity in C57BL/6 mouse assessed as effect on creatinine kinase level at 2000 mg/kg, po observed for 30 days. Type of data set: organism-based. As to conditions: in vivo, 720 h, time 30 day.
Data set [8] in a line: Half life in Sprague-Dawley rat at 45 mg/kg, po measured upto 24 hrs by LC-MS analysis. Particulars: in vivo. In kind it is ADME, organism-based. A digest of the protocol:
as §1

Data set [9] in a line: Acute toxicity in C57BL/6 mouse assessed as body weight loss at 2000 mg/kg, po observed for 30 days. Type of data set: organism-based. As to conditions: in vivo, 720 h, time 30 day. A digest of the protocol:
(§4)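 Healthy C57BL/6 mice got a single oral 2000 mg/kg dose. Mortality and body weight were then recorded over a 30-day observation period.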

Data set [10] can be described thus: Tmax in C57BL/6 mouse at 2 mg/kg, iv measured upto 24 hrs by LC-MS analysis. In kind it is ADME, organism-based. Particulars: in vivo. A digest of the protocol:
as §3

The subject of data set [11] is MC-38. Nature of the data set: Antitumor activity against mouse MC38 cells implanted in C57BL/6 mouse assessed as tumor growth inhibition at 300 mg/kg, po measured after 18 days. In kind it is functional. As to conditions: MC-38, po, 432 h, time 18 day, read-out: TGI. A digest of the protocol: (§5)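 Female C57BL/6J mice, 8 weeks old, injected dorsally with 1 × 10⁶ MC38 cells in PBS. At 50 mm³, randomized to CMC-Na vehicle, 50, 150 or 300 mg/kg by daily oral gavage. Tumours measured every two days, volume = 0.5 × L × W². Sacrifice after 18 days of treatment. TGI = (1 − Vt/Vv) × 100. n = 8−10.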

A short description of data set [12]: AUC (0 to t) in C57BL/6 mouse at 10 mg/kg, po measured upto 24 hrs by LC-MS analysis. Type of data set: ADME, organism-based. Also on record: route oral, dose 10 mg/kg, time <=24. As to conditions: in vivo. A digest of the protocol:
as §1

The test system of data set [13] is B16-F10. Kind of data set: Antitumor activity against mouse B16-F10 cells implanted in C57BL/6 mouse assessed as tumor weight at 45 mg/kg, po measured after 18 days (reference value: 1.76 gm). As to conditions: time 18 day. Type of data set: functional. A digest of the protocol:
(§6)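 Female C57BL/6J mice, 8 weeks old, injected dorsally with 1 × 10⁶ B16-F10 cells in PBS. Daily oral gavage started the same day (day 1), in 0.5% CMC-Na vehicle. Tumour size and body weight recorded daily, volume = 0.5 × L × W². Sacrifice on day 18, tumours excised and weighed. TGI = (1 − Vt/Vv) × 100.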

Data set [14] is described as follows: Tmax in Sprague-Dawley rat at 45 mg/kg, po measured upto 24 hrs by LC-MS analysis. In kind it is ADME, organism-based. As to conditions: in vivo. A digest of the protocol:
as §3

Data set [15] is described as follows: Acute toxicity in C57BL/6 mouse assessed as mortality at 2000 mg/kg, po observed for 30 days. As to conditions: in vivo, 720 h, time 30 day. In kind it is organism-based. A digest of the protocol:
as §4

Data set [16] in a line: Oral bioavailability in C57BL/6 mouse at 10 mg/kg measured upto 24 hrs by LC-MS analysis. Type of data set: ADME, organism-based. As to conditions: in vivo. A digest of the protocol:
as §3

Data set [17] relates to MC-38. Nature of the data set: Antitumor activity against mouse MC38 cells xenografted in C57BL/6 mouse assessed as reduction in mMDSC cells at 25 mg/kg, po by flow cytometry analysis. In kind it is functional, organism-based. A digest of the protocol:
as §2
On the technique in general: Flow cytometry measures light scatter and fluorescence of single cells or particles in a stream.

The nature of data set [18]: Oral bioavailability in Sprague-Dawley rat at 45 mg/kg measured upto 24 hrs by LC-MS analysis. As to conditions: in vivo. In kind it is ADME, organism-based. A digest of the protocol:
as §3

Data set [19] concerns MC-38. Nature of the data set: Antitumor activity against PD-L1 humanized mouse MC38 cells implanted in PD-L1 humanized C57BL/6 mouse assessed as tumor growth inhibition at 25 mg/kg, po measured after 30 days. As to conditions: MC-38, po, 720 h, time 30 day, read-out: TGI. Type of data set: functional. A digest of the protocol: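 PD-L1-humanized C57BL/6 mice given 1 × 10⁶ MC38-hPD-L1(Tg)-mPDL1(KO) cells in the right flank. Once tumours reached 50 mm³, randomized into three groups: CMC-Na vehicle, 25 or 50 mg/kg by daily oral gavage for 30 days. TGI from mean tumour volume of treated versus vehicle groups. n = 6.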

Data set [20] has as its system MC-38. Nature of the data set: Antitumor activity against mouse MC38 cells xenografted in C57BL/6 mouse assessed as increase in NK cells at 25 mg/kg, po by flow cytometry analysis. Type of data set: functional, organism-based. A digest of the protocol:
as §2

Data set [21] is described as follows: Toxicity in C57BL/6 mouse assessed as effect on BUN level at 2000 mg/kg, po observed for 30 days. In kind it is organism-based. Particulars: in vivo, 720 h, time 30 day.
Data set [22] in a line: Half life in C57BL/6 mouse at 10 mg/kg, po measured upto 24 hrs by LC-MS analysis. In kind it is ADME, organism-based. Particulars: in vivo. A digest of the protocol: as §1
Data set [23] relates to MC-38. Kind of data set: Antitumor activity against mouse MC38 cells implanted in C57BL/6 mouse assessed as tumor growth inhibition at 150 mg/kg, po measured after 18 days. Type of data set: functional. Particulars: MC-38, po, 432 h, time 18 day, read-out: TGI. A digest of the protocol: as §5
For data set [24], the system named is B16-F10. Kind of data set: Antitumor activity against mouse B16-F10 cells implanted in C57BL/6 mouse assessed as tumor growth inhibition at 45 mg/kg, po measured after 18 days. Particulars: 432 h, time 18 day, read-out: TGI. In kind it is functional. A digest of the protocol:
as §6

Sequence of Programmed cell death protein 1/Programmed cell death 1 ligand 1 (Q15116 whole entry): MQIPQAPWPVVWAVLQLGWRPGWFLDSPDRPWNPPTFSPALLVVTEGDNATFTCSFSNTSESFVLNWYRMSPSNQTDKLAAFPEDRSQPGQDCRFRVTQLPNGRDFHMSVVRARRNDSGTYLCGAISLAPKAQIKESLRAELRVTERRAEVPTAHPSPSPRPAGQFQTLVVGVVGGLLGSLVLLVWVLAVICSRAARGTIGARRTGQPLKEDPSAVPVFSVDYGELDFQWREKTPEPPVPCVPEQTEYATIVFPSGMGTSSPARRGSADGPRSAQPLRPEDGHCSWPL
Sequence of Programmed cell death protein 1/Programmed cell death 1 ligand 1 (Q9NZQ7 whole entry): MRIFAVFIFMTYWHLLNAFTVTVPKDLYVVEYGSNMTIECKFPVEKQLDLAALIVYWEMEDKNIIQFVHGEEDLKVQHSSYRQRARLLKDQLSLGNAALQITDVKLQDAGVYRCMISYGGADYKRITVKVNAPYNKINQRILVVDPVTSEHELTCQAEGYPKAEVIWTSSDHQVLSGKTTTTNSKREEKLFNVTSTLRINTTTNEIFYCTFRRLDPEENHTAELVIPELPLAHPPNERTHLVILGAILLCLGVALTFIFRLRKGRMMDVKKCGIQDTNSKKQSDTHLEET

For the molecule `CCOC(=O)[C@@H](CO)NCc1cc(Cl)c(OCc2cccc(-c3ccccc3)c2Br)cc1OCc1ccc2nonc2c1.Cl`, the exposure AUC(0-t) at 24 h came out at 1150 ng·h/mL in data set [1] and 444 ng·h/mL in data set [12]. The result in data set [2], in data set [3], in [17] and in [20] was Active. Further, the concentration for half-maximal inhibition (IC50) in data set [4] was found to be 426 nM. Moreover, the inhibition in vivo at 5 mg/kg in data set [5] worked out at 19.3%. Also, the Tmax in [6] amounted to 4.8 min; in data set [10], 4.8 min; in data set [14], 4 h. The Activity result in data set [7] is given as “Non-Toxic”; in [9], “Non-Toxic”; in data set [13], 0.79 g; in data set [15], “Non-Toxic”; in data set [21] it was “Non-Toxic”. The half-life is 3.43 h in [8] and 1.55 h in data set [22]. For the same molecule, the inhibition in vivo at 300 mg/kg in data set [11] came to 48.9%. Further, the bioavailability in [16] turned out to be 7.7%; in data set [18], 9.12%. Moreover, the inhibition in vivo at 25 mg/kg in data set [19] was determined as 44.2%. Moreover, in [23], the inhibition in vivo at 150 mg/kg was found to be 55.1%. For the same molecule, the inhibition in vivo at 45 mg/kg in data set [24] stood at 70.7%.
